Results of several laboratories.
Compare with care: the assays were run in different laboratories. ≈ marks a conversion by molar mass, not a printed value.

SMILES | target or system | assay | system | setting | quantity | value
CO/N=C(\C(=O)N[C@@H]1C(=O)N2C(C(=O)O)=C(CSc3nc(=O)c(=O)[nH]n3C)CS[C@H]12)c1csc(N)n1 | Salmonella enterica | microbial growth | F98, TYPHIMURIUM | 20 h, pH 7 | MIC | 0.125 µg/mL (≈ 0.225 µM)
CONc1ccnc(Nc2cccc(-c3cccnc3)c2)n1 | BJ | cell growth or viability, ATP luminescence | – | 72 h | EC50 | > 12 µM
Cc1cc(NS(=O)(=O)c2ccc(N)cc2)no1 | Salmonella enterica | microbial growth | ENTERITIDIS | 20 h, pH 5.5 | MIC | 128 µg/mL (≈ 505 µM)
C[C@H](Nc1ccnc(Nc2cccc(-c3cccnc3)c2)n1)C(=O)O | BJ | cell growth or viability, ATP luminescence | – | 72 h | EC50 | > 9 µM
CN(C)[C@@H]1C(O)=C(C(N)=O)C(=O)[C@@]2(O)C(O)=C3C(=O)c4c(O)cccc4[C@@](C)(O)[C@H]3C[C@@H]12 | Salmonella enterica | microbial growth | ENTERITIDIS | 20 h, pH 7.2 | MIC | 2 µg/mL (≈ 4.5 µM)
COC(=O)c1cccc(-c2cccc(Nc3nccc(NC(C)C)n3)c2)c1 | BJ | cell growth or viability, ATP luminescence | – | 72 h | EC50 | 13.2 µM
O=c1cc(-c2ccc(O)cc2)oc2cc(O)cc(O)c12 | Helicobacter pylori | microbial growth, broth dilution | – | 31.25 µg/mL | inhibition | 100%
O=C(N[C@H](CO)[C@H](O)c1ccc([N+](=O)[O-])cc1)C(Cl)Cl | Salmonella enterica | microbial growth | – | 20 h, pH 7 | MIC | 2 µg/mL (≈ 6.19 µM)
Cc1ccc(-c2nc3ccccc3s2)cc1NC(=O)c1cc([N+](=O)[O-])c(NC2CCN(C)CC2)cc1Cl | BJ | cell growth or viability, ATP luminescence | – | – | EC50 | > 9.2 µM
CC[C@H]1OC(=O)[C@H](C)[C@@H](O[C@H]2C[C@@](C)(OC)[C@@H](O)[C@H](C)O2)[C@H](C)[C@@H](O[C@@H]2O[C@H](C)C[C@H](N(C)C)[C@H]2O)[C@](C)(OC)C[C@@H](C)C(=O)[C@H](C)[C@@H](O)[C@]1(C)O | Helicobacter pylori | microbial growth, broth dilution | – | 0.24 µg/mL | inhibition | 81.3%
c1cncc(-c2cccc(Nc3nccc(NC4CCOCC4)n3)c2)c1 | BJ | cell growth or viability, ATP luminescence | – | 72 h | EC50 | > 24 µM
O=c1cc(-c2ccc(O)c(O)c2)oc2cc(O)cc(O)c12 | Helicobacter pylori | microbial growth, broth dilution | – | 3.9 µg/mL | inhibition | 100%
COC(=O)c1cccc(Nc2nccc(NC3CCCCC3)n2)c1 | BJ | cell growth or viability, ATP luminescence | – | 72 h | EC50 | > 17 µM
CCN1CCN(c2cc3c(cc2F)c(=O)c(C(=O)O)cn3C2CC2)CC1 | Salmonella enterica | microbial growth | F98, TYPHIMURIUM | 20 h, pH 7 | MIC | 0.0313 µg/mL (≈ 0.0871 µM)
O=C(O)c1ccc(O)cc1 | Helicobacter pylori | microbial growth, broth dilution | – | 62.5 µg/mL | inhibition | 100%
